Drawing on PubChem BioAssay AID463104 (Sanford-Burnham Center for Chemical Genomics, 2010), this text covers activation for 87 compounds.

SMILES strings stand for the structures. Screen size: about 330,000 compounds; about 1,100 (0.33%) were called active.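 The calls were made as follows: active = versus positive control, 20 µM dose yields 30% or more activation; inactive = the rest.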 What follows is part of a selection rich in actives, with near analogues and random picks from the rest.

The nature of the assay: IRE1-XBP1 pathway stimulators – cell-based, CHO-XBP1 luciferase reporter, luminescence, uHTS, primary screen (AID 463104).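 Also: 100% = tunicamycin at 10 µg/mL and 0% = DMSO only wells.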 The note with it: IRE1-XBP1 UPR activation, at 20 µM, active compounds read high, percent of tunicamycin response, DMSO as zero. In a few lines:
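Signal: luciferase luminescence; Assay system: CHO-XBP1 luciferase reporter cells; Amount: one thousand reporter cells per well; Dosing: 20 µM single concentration, DMSO 1%; Benchmarks: high control tunicamycin 10 µg/mL final, low control DMSO vehicle only; Schedule: 6 h compound exposure at 37 °C, 5% CO2; Evaluation: percent activation relative to tunicamycin reference.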
On the technique in general: A reporter such as luciferase makes a cellular process visible.
In the case of `CN(C)c1ccc(NC(=O)c2ccncc2)c2ccccc12`, the activation is -0.55% (inactive).

On to `COc1ccc(CNC(=O)CCC(=O)Nc2nnc(C(C)C)s2)cc1`, for which the activation was 2.87% (inactive).

For `C=CCNC(=O)c1ccccc1NC(=O)c1ccc(Cl)c(S(=O)(=O)Nc2cccc(C)c2C)c1`, the activation was 0.62% (inactive). The value for `C=CCNc1nc(N)c([N+](=O)[O-])c(NC2CCCCC2)n1` was 32% (active); that for `CCC1CCCCN1S(=O)(=O)Cc1ccccc1Cl` (configuration not stated) was -1.25% (inactive); that for `O=c1c(Cl)c(NCc2ccc(F)cc2Cl)cnn1C12CC3CC(CC(C3)C1)C2` was -1.62% (inactive).

In the case of `CN(Cc1ccccc1)CC(O)COc1ccc(CNCc2cc3ccccc3s2)cc1` (configuration not stated), the activation is -0.93% (inactive).

In the case of `Cc1c(C(=O)Nc2ccccn2)oc2ccc(Br)cc12`, the activation is 0.16% (inactive). The value for `CC(=NCc1ccc2c(c1)OCO2)C1=C(O)c2ccccc2C1=O` was 1.05% (inactive); that for `O=C(COc1ccc(Cl)cc1)Nc1ccc2oc(=O)ccc2c1` was -0.7% (inactive). The same measure for `N#Cc1c(N)nc2c3c(sc(=N)c2c1N)NC(=O)CC3c1ccccc1Cl` (configuration not stated): 31.5% (active). As for `CCOC(=O)N1CCN(C(=O)c2nn(-c3ccc(C)cc3)c(=O)c3c2c2ccccc2n3C)CC1`, the activation is 34.3% (active). The value for `Cc1nonc1NC(=O)CSc1nc2ccccc2cc1C#N` was -3.02% (inactive). The value for `COc1ccc(NC(=O)c2nc(-n3nc(C)cc3C)ccc2Cl)cc1Cl` was -2.77% (inactive).

`Cc1ccc(-c2nnc(-c3ccc(NC(=O)c4cccs4)cc3)o2)cc1`: the activation was 198% (active).

Turning to `CCOC(=O)C1=C(O)/C(=C/c2ccc(OCC(=O)Nc3ccc(C)cc3)cc2)N=C1C`, the activation was 51.4% (active).

Turning to `C=CC[C@@H](CC(=O)N[C@H](CO)Cc1ccccc1)C(=O)N[C@H](C)COC(=O)[C@@H](CC=C)Cc1ccc(F)cc1`, the activation was -2.99% (inactive). The value for `CCc1nc(C)cn1S(=O)(=O)c1cc(OC)c(C)cc1C` was -2.38% (inactive). The value for `COc1cc(NC(=O)c2[nH]cnc2C(N)=O)cc(C(=O)Nc2cccc(C(F)(F)F)c2)c1` was -2.27% (inactive); that for `CN(C)CCCN(C(=O)c1ccc(S(=O)(=O)N2CCCCCC2)cc1)c1nc2ccc(Br)cc2s1` was 46.6% (active). The same measure for `Cc1ccc(N2C(=O)CC(N3CCSCC3)C2=O)c(C)c1` (configuration not stated): 2.27% (inactive); for `Cc1ccc(-n2c(O)c(C=Nc3ccc(S(=O)(=O)Nc4ncccn4)cc3)c3ccccc3c2=O)cc1C`: -1.86% (inactive). In the case of `Nc1ccc(S(=O)(=O)Nc2nccc(/C=C/c3ccc(Br)s3)n2)cc1`, the activation was -1.07% (inactive).

`COc1ccccc1N=Cc1c(O)c2ccccc2oc1=O`: the activation was 120% (active).

Regarding `CCOc1ccccc1C1CC(c2cccc(NS(C)(=O)=O)c2)=NN1C(=O)c1ccccc1` (configuration not stated), the activation was -3.45% (inactive). The same measure for `COc1cc(NC(=O)c2cncc(-c3ccc(C#N)cc3)c2)cc(C(=O)Nc2cccc(C(F)(F)F)c2)c1`: 125% (active); for `COc1ccc(C(=O)N2CCN(c3ncccn3)CC2)cc1S(=O)(=O)N1CCOCC1`: 1.37% (inactive); for `N#CC(=C1CCCC1)c1nc(-c2ccc(Cl)cc2)cs1`: -2.04% (inactive). The same measure for `Cc1ccc(CS(=O)(=O)CCC(=O)NCc2ccc(F)cc2)cc1`: -1.62% (inactive); for `CC(C)c1nccn1S(=O)(=O)c1cc([N+](=O)[O-])ccc1Cl`: 0.9% (inactive); for `CC(=O)NC(CC(=O)Nc1cccc(S(=O)(=O)N2CCCC2)c1)c1ccccc1` (configuration not stated): -4.34% (inactive). For `Cc1ccc(-n2ncc3c2CC(C)(C)CC3NC(=O)CCc2cnn(C)c2)cc1` (configuration not stated), the activation is -4.76% (inactive). The same measure for `CC(C)(C)OC(=O)C[C@H]1C/C=C\C[C@@H](CC(=O)N[C@H](CO)Cc2ccccc2)C(=O)NC[C@@H](c2ccccc2)OC1=O`: 5.5% (inactive); for `CCOC(=O)c1c(NC(=O)c2ccc(S(=O)(=O)N(C)CC3CCCO3)cc2)sc2c1CC(C)(C)NC2(C)C` (configuration not stated): -6.05% (inactive). The same measure for `O=C(/C=C/c1ccc(N2CCOCC2)cc1)c1ccccc1`: 2.92% (inactive); for `Cc1ccc(S(=O)(=O)c2nnn3c2nc(N2CCN(c4ccccn4)CC2)c2ccccc23)cc1`: -2.5% (inactive); for `Cc1ccc(C)c(NC(=O)CN(C)C(=O)c2ccc3ncsc3c2)c1`: -1.06% (inactive). The same measure for `CN(C)C(=O)CCc1ccc2c3c([nH]c2c1)[C@]1(CCc2ccccc2)[C@@H](C(=O)N2CCCCC2)C[C@H](CC(=O)NCCC2=CCCCC2)C(=O)N1CC3`: 37.8% (active); for `COc1ccc(C)cc1N(C)C(=O)c1coc(=O)c2ccccc12`: 2.41% (inactive). With `Cc1ccc(S(=O)(=O)/N=C(/Nc2ccccn2)c2ccc(Cl)cc2)cc1`, the activation was 1.88% (inactive). The same measure for `CCCN1CCn2c3c(c4cc(Br)ccc42)CCCC31` (configuration not stated): -0.93% (inactive); for `COC(=O)c1ccc(COc2ccc(/C=N/NC(=O)C(=O)Nc3ccc(OC)cc3)cc2OC)o1`: -0.77% (inactive). The same measure for `CCc1nn(-c2cc(Oc3cccc4ccccc34)nc(-c3ccccc3)n2)c(N)c1C#N`: 79.6% (active); for `N#Cc1cc([N+](=O)[O-])ccc1Oc1cccc(/C=N/NC(=O)c2ccc(Cl)cc2)c1`: -0.61% (inactive); for `CN(c1cccc(NC(=O)c2ccc(CN3CCc4ccccc4C3)cc2)c1)S(C)(=O)=O`: -1.68% (inactive). The value for `CNC(=S)N/N=C/c1cn(Cc2ccc(C)cc2)c2ccccc12` was -0.8% (inactive). In the case of `CCCCCCCCCCOC(=O)Cn1c(COc2cccc(OC)c2)[n+](C)c2ccccc21`, the activation was 20.9% (inactive). The value for `C=CC[C@@H](CC(=O)N[C@@H](CO)Cc1ccccc1)C(=O)NCCOC(=O)[C@@H](CC=C)CC(=O)OC(C)(C)C` was -2.2% (inactive). As for `Cc1ccc(C)c(N2CCN(C(=O)CCCCCn3c(=S)[nH]c4ccc(N5CCOCC5)cc4c3=O)CC2)c1`, the activation is -5.18% (inactive). `c1ccc(-n2nnnc2NC2CCCCCC2)cc1`: the activation was -3.04% (inactive). In the case of `CC(C)(C)c1cc(P(=O)(c2ccccc2)c2ccccc2)ccc1O`, the activation was -1.41% (inactive). The value for `CCCCCC(=O)NC(=S)NNC(=O)c1ccc([N+](=O)[O-])cc1` was 1.01% (inactive). Turning to `COc1cc(C(=O)NC2CCN(C)CC2)ccc1Nc1ncc2c(n1)N(C1CCC(O)CC1)CCC(=O)N2C` (configuration not stated), the activation is -2.3% (inactive). The value for `CCCCN(CC)C(=S)Nc1ccc2nc3n(c(=O)c2c1)CCCCC3` was 1.45% (inactive); that for `OCCNc1nc(Nc2ccc(Cl)c(Cl)c2)nc2ccccc12` was 46.6% (active).

Regarding `COc1ccc(-c2nc3ccccc3n2CCC(C)C)cc1OC`, the activation was -2.77% (inactive). Turning to `COc1ccc(-c2c(NC(=O)c3ccco3)oc3ccc(Cl)cc3c2=O)cc1`, the activation was -2.76% (inactive). The same measure for `CCCCCC(=O)Nc1ccc(C(=O)N/N=C/c2ccc([N+](=O)[O-])cc2)cc1`: 82.5% (active). The same measure for `CC(=O)c1ccc(Oc2cc(C)nc(-n3nc(C)cc3C)n2)cc1`: 16.4% (inactive). The value for `CN(C)C(=O)CCc1ccc2c3c([nH]c2c1)[C@]1(C)[C@@H](C(=O)N2CCCCC2)C[C@H](CC(=O)NCCC2=CCCCC2)C(=O)N1CC3` was -0.99% (inactive).

Consider `CCCCCCCCCCOC(=O)Cn1c(COc2ccc(C)cc2)[n+](C)c2ccccc21`, for which the activation was 41.7% (active). Take `Cc1nc2cc(NC(=O)CSc3nc4c(C)cccc4cc3C#N)ccc2s1`: the activation is 30.2% (active). On to `Cc1cccc(C)c1NC(=O)C1(N(C(=O)c2ccccn2)c2ccc(O)cc2)CCCCC1`, for which the activation is -2.28% (inactive). The same measure for `COc1ccc(NC(=O)/C(C#N)=C\c2cc(OC)c(OCc3ccc(C(=O)O)cc3)cc2Br)cc1`: -2.72% (inactive); for `CC1CCN(C(=O)COC(=O)c2cc(=O)[nH]c3ccccc23)CC1`: -0.76% (inactive). The same measure for `COc1ccc(S(=O)(=O)NCCc2cc3ccc(C)c(C)c3[nH]c2=O)cc1`: -3.05% (inactive); for `CCC(C(=O)N1CCN(S(=O)(=O)c2sc(C(=O)O)c(C)c2C(=O)O)CC1)c1ccccc1` (configuration not stated): -0.89% (inactive); for `Cc1ccc(Nc2nc(N)nc(CSc3nnc(C)s3)n2)cc1`: 3.11% (inactive).

With `Cn1c2ccccc2c2c(C(=O)N3CCN(c4ccc(F)cc4)CC3)cn(C3CCCC3)c(=O)c21`, the activation is 6.07% (inactive).

Regarding `CSc1nc(-c2ccccc2)nc(C(Cl)Cl)n1`, the activation was 31.3% (active). The same measure for `COCCN1C(=O)N[C@@H](CCc2ccccc2)[C@H](C(C)=O)[C@H]1C`: 0.9% (inactive). The value for `COC(=O)c1c(NC(=O)COc2ccc(Cl)cc2Cl)sc2c1CC(C)(C)NC2(C)C` was 74.2% (active). The same measure for `O=S(=O)(/N=C(/Nc1ccccn1)c1ccccc1)c1ccc(Cl)cc1`: 0.4% (inactive); for `CC(=O)C1(C)N(O)C(C)(C)C(c2cccs2)=[N+]1[O-]` (configuration not stated): -1.47% (inactive); for `O=C(Nc1ccc(S(=O)(=O)N2CCc3ccccc3C2)cc1)c1ccccc1`: -1.11% (inactive). Turning to `CC1CCCCC12NC(=O)N(CC(=O)N1CCN(c3ccccc3)CC1)C2=O` (configuration not stated), the activation was -1.08% (inactive).

With `Oc1ccc(Br)cc1/C=N/Nc1ccccn1`, the activation is 88.3% (active). The same measure for `O=C(COC(=O)Cc1ccc(Br)cc1)Nc1c(F)c(F)c(F)c(F)c1F`: 0.94% (inactive); for `COc1ccc(C(=O)COC(=O)CNC(=O)c2cccs2)cc1Br`: 0.35% (inactive).

With `C=CCn1c(SCc2ccccc2)nc2c1c(=O)[nH]c(=O)n2C`, the activation was 5.46% (inactive). Take `CC1CCCCC1NC(=O)CN1CCC(O)(c2ccc3c(c2)OCO3)CC1` (configuration not stated): the activation was -2.34% (inactive).

As to `Cc1ccc(CSCCNC(=O)CN(c2ccc(F)cc2)S(C)(=O)=O)cc1`, the activation is -2.57% (inactive). As to `O=C(NCC(=O)N1CCN(c2ncc(C(F)(F)F)cc2Cl)CC1)c1ccc(Br)o1`, the activation was -1.88% (inactive). Turning to `CCCC(=O)Nc1ccc(C(=O)N/N=C/c2ccc[nH]2)cc1`, the activation is -1.43% (inactive).

Turning to `CCC1CCC/C1=N\NC(=O)c1ccc(Cl)cc1` (configuration not stated), the activation is 2.16% (inactive). The same measure for `Cn1c(SCC(=O)N/N=C/c2ccc(O)c(O)c2)nc2ccccc21`: 20.8% (inactive); for `OC(CNCC1CCCO1)Cn1c2ccc(Br)cc2c2cc(Br)ccc21` (configuration not stated): 69.6% (active).
